Assays:
[1] = molecular target: T1, Arachidonate 5-lipoxygenase-activating protein (Homo sapiens, UniProt P20292); experiment: Inhibition of FLAP in calcimycin-stimulated human whole blood assessed as inhibition of LTB4 synthesis preincubated for 15 mins followed by calcimycin stimulation measured after 30 mins
T1 sequence (P20292 whole entry): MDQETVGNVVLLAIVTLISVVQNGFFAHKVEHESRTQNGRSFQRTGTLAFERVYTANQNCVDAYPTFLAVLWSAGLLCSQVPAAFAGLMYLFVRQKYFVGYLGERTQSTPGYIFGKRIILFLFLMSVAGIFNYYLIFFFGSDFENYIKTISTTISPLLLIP
In short: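 Heparinized human volunteer blood preincubated with compound 15 min at 37 °C, 5 % CO2; calcimycin 100 µM final, 30 min at 37 °C; spun 2000 rpm 5 min at 4 °C. Supernatant LTB4 measured by HTRF competition (LTB4-XL665 plus anti-LTB4 cryptate, 2 h room temperature). Geometric mean (n ≥ 3) of duplicate 10-point curves.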

[2] = molecular target: Cytochrome P450 2C9 (Homo sapiens, UniProt P11712); experiment: Inhibition of CYP2C9 in human liver microsomes using dichlofenac as substrate preincubated for 10 mins followed by NADPH addition measured after 6 mins; format: ADME
In short: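 Human liver microsomes (0.05 mg/mL protein) with cocktail substrates: 4 µM diclofenac (2C9), 3 µM dextromethorphan (2D6), 2.5 µM midazolam (3A4). Compound in 0.1 M potassium phosphate pH 7.4 preincubated 10 min at 37 °C; NADPH added, reaction 6 min at 37 °C.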

[3] = molecular target: Leukotriene B4 receptor 1 (Homo sapiens) (UniProt Q15722); experiment: Inhibition of BLT1 (unknown origin) at 10 uM relative to control
[4] = molecular target: Prostaglandin G/H synthase 1 (Homo sapiens) (UniProt P23219); experiment: Inhibition of cyclooxygenase-1 (unknown origin) at 10 uM relative to control
[5] = Plasma concentration in C57BL/6 mouse at 10 mg/kg, po after 2 hrs; format: ADME, organism-based; set-up: dose 10 mg/kg, route oral
[6] = Plasma concentration in C57BL/6 mouse at 1 mg/kg, po after 2 hrs; format: ADME, organism-based; set-up: dose 1 mg/kg, route oral
[7] = molecular target: T2, Leukotriene A-4 hydrolase (Homo sapiens) (UniProt P09960); experiment: Inhibition of LTA4 hydrolase (unknown origin) at 10 uM relative to control
T2 sequence (whole entry): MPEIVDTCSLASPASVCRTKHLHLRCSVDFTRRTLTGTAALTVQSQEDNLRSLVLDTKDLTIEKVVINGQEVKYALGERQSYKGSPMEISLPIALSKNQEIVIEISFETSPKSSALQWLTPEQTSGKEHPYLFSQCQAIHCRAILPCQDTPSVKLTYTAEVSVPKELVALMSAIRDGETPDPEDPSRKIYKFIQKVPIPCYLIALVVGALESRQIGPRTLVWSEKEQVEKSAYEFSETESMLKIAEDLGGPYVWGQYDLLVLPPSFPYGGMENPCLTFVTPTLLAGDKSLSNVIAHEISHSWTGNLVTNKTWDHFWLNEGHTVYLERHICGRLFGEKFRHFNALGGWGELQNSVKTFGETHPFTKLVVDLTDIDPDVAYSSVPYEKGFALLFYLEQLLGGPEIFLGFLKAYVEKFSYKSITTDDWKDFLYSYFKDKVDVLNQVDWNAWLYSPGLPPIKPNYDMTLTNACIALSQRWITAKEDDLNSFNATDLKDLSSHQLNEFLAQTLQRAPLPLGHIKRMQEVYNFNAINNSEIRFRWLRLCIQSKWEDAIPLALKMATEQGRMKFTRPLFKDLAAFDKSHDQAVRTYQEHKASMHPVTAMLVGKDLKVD

[8] = molecular target: T3, Polyunsaturated fatty acid 5-lipoxygenase (Homo sapiens) (UniProt P09917); experiment: Inhibition of 5-LO (unknown origin) at 10 uM relative to control
T3 sequence (whole entry): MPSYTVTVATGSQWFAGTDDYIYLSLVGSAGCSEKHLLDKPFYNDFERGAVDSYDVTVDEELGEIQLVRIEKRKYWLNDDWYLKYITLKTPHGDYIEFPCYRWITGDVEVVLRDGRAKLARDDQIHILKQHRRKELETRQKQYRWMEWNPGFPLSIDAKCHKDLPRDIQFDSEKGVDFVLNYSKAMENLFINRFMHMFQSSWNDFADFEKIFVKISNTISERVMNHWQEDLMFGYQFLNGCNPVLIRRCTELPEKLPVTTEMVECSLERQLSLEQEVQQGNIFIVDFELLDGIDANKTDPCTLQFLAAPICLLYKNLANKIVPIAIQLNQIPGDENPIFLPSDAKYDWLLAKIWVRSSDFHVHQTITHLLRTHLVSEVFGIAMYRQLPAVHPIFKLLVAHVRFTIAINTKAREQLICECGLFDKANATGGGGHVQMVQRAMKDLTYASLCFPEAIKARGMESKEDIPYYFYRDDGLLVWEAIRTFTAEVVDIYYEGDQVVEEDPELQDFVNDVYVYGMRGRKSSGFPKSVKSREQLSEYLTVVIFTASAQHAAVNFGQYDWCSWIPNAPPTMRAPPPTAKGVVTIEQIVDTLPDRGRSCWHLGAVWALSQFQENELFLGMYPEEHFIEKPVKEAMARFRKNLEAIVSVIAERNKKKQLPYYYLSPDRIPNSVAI

[9] = Mean residence time in dog at 1 mg/kg, iv; format: ADME, organism-based, Canis lupus familiaris; set-up: dose 1 mg/kg, route intravenous; conditions: in vivo
In short: (§1)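 iv 1 mg/kg in 70 % PEG; po 10 mg/kg as suspension in 0.5 % methyl cellulose/0.015 % Tween. Blood sampled at 11 timepoints (0, 5, 15, 30 min, 1, 2, 4, 6, 8, 12, 24 h) per dose; mean of n = 3. Clearance expressed as percent of hepatic blood flow.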

[10] = Volume of distribution at steady state in cynomolgus monkey at 1 mg/kg, iv and 10 mg/kg, po; format: ADME, organism-based, Macaca fascicularis; conditions: in vivo, read-out: Vdss; in short: as §1
[11] = tested on: Mus musculus; experiment: In vivo inhibition of FLAP in po dosed C57BL/6 mouse assessed as reduction of LTB4 production in calcimycin-stimulated whole blood after 2 hrs by ELISA; format: functional, organism-based
[12] = Efflux ratio of permeability across human Caco2 cells; format: ADME, cell-based; conditions: Caco-2
In short: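 Caco-2 cells were seeded at 1-2 x 10^5 cells/cm2 on 0.4 µm PET filter inserts and cultured 10 to 25 days. Compound in HTP-4 transport buffer was added to the apical or basolateral donor side for A-B or B-A transport. Donor and receiver samples were taken up to 2 h and measured by LC/MS/MS. Each value is from duplicate 6-timepoint curves (0 to 2 h).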

Chain of Leukotriene B4 receptor 1 (Homo sapiens) (Q15722 whole entry): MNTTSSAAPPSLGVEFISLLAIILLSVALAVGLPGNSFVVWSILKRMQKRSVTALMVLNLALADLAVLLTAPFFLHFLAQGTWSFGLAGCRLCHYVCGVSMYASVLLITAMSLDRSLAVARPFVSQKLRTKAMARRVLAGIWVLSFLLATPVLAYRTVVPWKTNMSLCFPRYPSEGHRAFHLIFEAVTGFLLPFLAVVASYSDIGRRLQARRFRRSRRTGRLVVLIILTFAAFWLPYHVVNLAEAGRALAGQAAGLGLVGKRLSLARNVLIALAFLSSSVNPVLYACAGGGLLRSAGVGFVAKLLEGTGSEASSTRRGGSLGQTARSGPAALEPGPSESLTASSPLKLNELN
Chain of Prostaglandin G/H synthase 1 (Homo sapiens) (P23219 whole entry): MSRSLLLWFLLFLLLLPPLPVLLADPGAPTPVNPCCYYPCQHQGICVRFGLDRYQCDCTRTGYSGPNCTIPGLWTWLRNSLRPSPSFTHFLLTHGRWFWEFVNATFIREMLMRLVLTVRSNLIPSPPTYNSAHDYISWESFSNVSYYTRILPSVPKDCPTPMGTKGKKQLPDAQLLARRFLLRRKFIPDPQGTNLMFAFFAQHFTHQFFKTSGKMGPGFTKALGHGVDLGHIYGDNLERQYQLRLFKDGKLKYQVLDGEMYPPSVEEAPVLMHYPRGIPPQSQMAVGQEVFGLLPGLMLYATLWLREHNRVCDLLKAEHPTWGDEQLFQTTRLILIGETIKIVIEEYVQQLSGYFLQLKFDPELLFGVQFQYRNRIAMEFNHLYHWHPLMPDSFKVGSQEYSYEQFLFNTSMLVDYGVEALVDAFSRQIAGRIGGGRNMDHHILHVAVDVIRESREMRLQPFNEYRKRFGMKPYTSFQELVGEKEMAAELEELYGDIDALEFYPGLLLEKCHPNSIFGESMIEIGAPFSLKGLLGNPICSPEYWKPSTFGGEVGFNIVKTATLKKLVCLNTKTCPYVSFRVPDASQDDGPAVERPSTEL
Chain of Cytochrome P450 2C9 (P11712 whole entry): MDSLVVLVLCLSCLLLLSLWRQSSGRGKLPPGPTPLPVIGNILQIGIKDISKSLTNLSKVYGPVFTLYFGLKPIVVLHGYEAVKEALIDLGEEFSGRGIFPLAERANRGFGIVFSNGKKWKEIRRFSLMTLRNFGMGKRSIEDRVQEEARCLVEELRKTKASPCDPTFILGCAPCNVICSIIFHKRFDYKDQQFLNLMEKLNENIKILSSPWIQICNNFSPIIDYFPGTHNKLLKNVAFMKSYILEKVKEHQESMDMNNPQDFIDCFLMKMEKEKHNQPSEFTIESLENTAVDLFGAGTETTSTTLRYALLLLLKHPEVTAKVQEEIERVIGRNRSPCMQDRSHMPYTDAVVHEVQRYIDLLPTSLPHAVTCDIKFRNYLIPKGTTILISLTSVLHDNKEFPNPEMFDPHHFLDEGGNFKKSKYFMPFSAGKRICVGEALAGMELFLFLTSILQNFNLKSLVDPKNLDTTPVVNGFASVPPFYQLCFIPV

- IC50 [1]: 0.045 µM
- IC50 [2]: > 30 µM
- inhibition [3]: < 50%
- inhibition [4]: < 50%
- concentration at 2 h [5]: 14.8 µM
- concentration at 2 h [6]: 1.7 µM
- inhibition [7]: < 50%
- inhibition [8]: < 50%
- MRT [9]: 23 h
- Vd [10]: 0.5 L/kg
- efflux ratio [12]: 1.9
Compound: CN(C)C(=O)Cn1cc(-c2nc([C@@](C)(c3ccc(-c4cnc(N)nc4)cc3)C3CC3)no2)cn1 [BI 665915]
- inhibition [11]: Dose-dependent effect
